{"data": "Published values from different studies", "target": "Mitogen-activated protein kinase kinase kinase 11 (MAP3K11, Homo sapiens, UniProt Q16584)", "effect on": "enzyme activity", "mode": "inhibitor"}
{"Structure (SMILES)": "Brc1cnc(Nc2cccc(CN3CCOCC3)c2)nc1NCCc1c[nH]cn1", "method": "radiometric", "concentration": "1 µM", "remaining activity [%]": 2}
{"Structure (SMILES)": "Cc1ccc(C(=O)Nc2ccc(CN3CCN(C)CC3)c(C(F)(F)F)c2)cc1C#Cc1cnc2cccnn12", "concentration": "23.5 nM", "remaining activity [%]": 98}
{"Structure (SMILES)": "Oc1cccc(-c2nc(N3CCOCC3)c3oc4ncccc4c3n2)c1", "concentration": "10 µM", "remaining activity [%]": 57}
{"Structure (SMILES)": "Cc1sc(C(=O)NC2COC2)cc1-n1cc(NC(=O)Nc2c(F)cccc2Cl)cn1", "concentration": "10 µM", "remaining activity [%]": 90.7}
{"Structure (SMILES)": "FC(F)c1nc2ccccc2n1-c1nc(N2CCOCC2)nc(N2CCOCC2)n1", "concentration": "10 µM", "remaining activity [%]": 97}
{"Structure (SMILES)": "O=C(Nc1cccc(Nc2ncc(Br)c(NCCc3cnc[nH]3)n2)c1)N1CCCC1", "method": "radiometric", "concentration": "1 µM", "remaining activity [%]": 2}
{"Structure (SMILES)": "O=C(Nc1cnn(-c2csc(C(=O)NC3COC3)c2)c1)Nc1ccccc1Cl", "concentration": "5 µM", "remaining activity [%]": 93.5}
{"Structure (SMILES)": "CC(C)(C)c1nc2c(s1)c1nc(N)ncc1c1ccc(NS(=O)(=O)c3c(F)cccc3F)c(F)c12", "method": "radiometric", "concentration": "1 µM", "remaining activity [%]": 22}
{"Structure (SMILES)": "CC(C)(O)[C@H]1CC[C@H](Nc2ccc3ncc(-c4cccc(C(F)(F)F)c4)n3n2)CC1", "concentration": "1 µM", "remaining activity [%]": 68.9}
{"Structure (SMILES)": "Cc1nn(CC(F)(F)F)cc1Nc1ncc(C2CC2)c(NCCc2c[nH]cn2)n1", "method": "radiometric", "concentration": "1 µM", "remaining activity [%]": 91}
{"Structure (SMILES)": "COc1cc(Nc2cnc(C#N)c(O[C@H](C)CN(C)C)n2)ncc1-c1cnn(C)c1", "method": "radiometric", "concentration": "10 µM", "remaining activity [%]": 69}
